# Test results as given in ChEMBL document CHEMBL1126571, “Isocyanines and pseudoisocyanines as a novel class of potent noradrenaline transport inhibitors: synthesis, detection, and biological activity” (J Med Chem, 1993).
# Assays:
# [1] = Partition coefficient (logP); format: physicochemical; details: octanol/water
# Method in brief: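 Shake-flask octanol/water partition: compound diluted from ethanolic stock to 20 μmol/L in octanol-saturated sodium phosphate buffer (10 mmol/L, pH 7.4). Absorbance read before and after shaking 2 h at 21 °C with buffer-saturated 1-octanol (buffer:octanol volume ratio f), phases split by centrifugation. P = (Ao − Ax)/Ax × f. Read at 520 nm (pseudoisocyanines) or 565 nm (isocyanines); SEM, n = 4.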
# CAKI-1 = assay: Tested for the inhibition of extraneuronal [3H]norepinephrine uptake in Caki-1 cells; format: functional, cell-based; details: Homo sapiens, CAKI-1, 15 min
# Method in brief: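 Human renal carcinoma Caki-1 monolayers expressing extraneuronal noradrenaline transport. Preincubated 20 min at 37 °C in HEPES buffer pH 7.4 with U-0521 and pargyline (10 μmol/L each) and ascorbate 1 mmol/L, then incubated 15 min at 37 °C with 100 nmol/L [3H]noradrenaline. Inhibitor present throughout. Cells rinsed ice-cold, read by scintillation. Specific uptake is the fraction sensitive to 100 μmol/L O-methylisoprenaline. IC50 from Hill fit, geometric mean with 95% confidence limits.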
# PC-12 = assay: Tested for the inhibition of neuronal type of noradrenaline uptake in clonal PC12 cells; format: functional, cell-based; details: Rattus norvegicus
logP [1],IC50 (CAKI-1),IC50 (PC-12),Structure (SMILES)
1.16,14 nM,–,CC(C)N1/C(=C\c2cc[n+](C(C)C)c3ccccc23)C=Cc2ccccc21 [DISPROCYNIUM24]
0.81,100 nM,–,CN1C=C/C(=C/c2ccc3ccccc3[n+]2C)c2ccccc21
0.84,13 nM,–,CC[n+]1c(Cc2ccc3ccccc3[n+]2C(C)C)ccc2ccccc21

# The next lines start with the molecule.
Structure (SMILES),logP [1],IC50 (CAKI-1),IC50 (PC-12)
C[n+]1c(Cc2ccc3ccccc3[n+]2C)ccc2ccccc21,0.34,94 nM,–
CCN1/C(=C\c2cc[n+](CC)c3ccccc23)C=Cc2ccccc21,0.86,29 nM,–
CC(C)[n+]1ccc(/C=C2/C=Cc3ccccc3N2C)c2ccccc21,0.92,51 nM,–
CC[n+]1c(Cc2ccc3ccccc3[n+]2CC)ccc2ccccc21,0.65,12 nM,3000 nM
